Measurements reported in PubChem BioAssay AID463170 (The Scripps Research Institute Molecular Screening Center, 2010).
The source made the active and inactive calls.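 The calls were made as follows: active = fold change of 10 or more over vehicle in p21 reporter light; inactive = fold change below 10.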

Target: Cyclin-dependent kinase inhibitor 1 (Homo sapiens) (UniProt P38936)
Assay: p21 (CDKN1A) degradation inhibitors, late-stage follow-up, selectivity assay for Wee1 degradation inhibitor project, cell-based, HeLa, luciferase fusion, luminescence, powder samples (AID 463170)
Settings: at 0.1 µM, hits give high values
Outline: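 assay system = HeLa cells transiently expressing a p21-luciferase fusion reporter | schedule = 20 h compound treatment, 37 °C | signal = luminescence of p21-luciferase | evaluation = mean fold change versus DMSO | repeats = four replicate wells per compound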

Chain of Cyclin-dependent kinase inhibitor 1 (Homo sapiens) (P38936 whole entry, looked up, the tested form may be a part): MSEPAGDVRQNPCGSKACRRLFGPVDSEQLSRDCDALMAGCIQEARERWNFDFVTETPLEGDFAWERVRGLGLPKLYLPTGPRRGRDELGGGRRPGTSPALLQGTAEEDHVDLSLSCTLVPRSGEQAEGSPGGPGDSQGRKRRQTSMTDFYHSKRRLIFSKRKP

fold change | SMILES
3.41 (inactive) | O=[N+]([O-])c1cccc2[nH]c(CNc3nc(N4CCOCC4)nc4c3ncn4-c3ccsc3)nc12
2.23 (inactive) | c1ccc2[nH]c(CNc3nc(N4CCOCC4)nc4c3ncn4-c3ccsc3)nc2c1
